# Data reported in ChEMBL document CHEMBL4261634, “Design and optimization of 2,3-dihydrobenzo[b][1,4]dioxine propanoic acids as novel GPR40 agonists with improved pharmacokinetic and safety profiles” (Bioorg Med Chem, 2018).
# The source made the active and inactive calls. No cut-off for these calls is given here.
# Legend:
# [1] = Tmax in Sprague-Dawley rat at 3 mg/kg, po by LC-ESI-MS analysis; format: ADME, organism-based; settings: in vivo
# In short: (§1)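 SD rats dosed orally (3 or 10 mg/kg) or by intravenous injection (1 mg/kg). Plasma PK parameters derived per route: Cmax, AUC0-t, Tmax, t1/2 and F after oral dosing; CL, AUC0-t, MRT, t1/2 and Vdss after iv dosing. Mean ± SD from three independent experiments (n = 3).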
# [2] = Oral bioavailability in Sprague-Dawley rat at 3 mg/kg by LC-ESI-MS analysis; format: ADME, organism-based; settings: in vivo; in short: as §1
# [3] = Cmax in Sprague-Dawley rat at 10 mg/kg, po by LC-ESI-MS analysis; format: ADME, organism-based; parameters: dose 10 mg/kg, route oral; settings: in vivo; in short: as §1
# [4] = Elimination half life in Sprague-Dawley rat at 10 mg/kg, po by LC-ESI-MS analysis; format: ADME, organism-based; settings: in vivo, read-out: beta t1/2 (converted); in short: as §1
# [5] = Clearance in Sprague-Dawley rat at 1 mg/kg, iv by LC-ESI-MS analysis; format: ADME, organism-based; settings: in vivo; in short: as §1
# [6] = AUC (0 to t) in Sprague-Dawley rat at 1 mg/kg, iv by LC-ESI-MS analysis; format: ADME, organism-based; settings: in vivo; in short: as §1
# [7] = Volume of distribution at steady state in Sprague-Dawley rat at 1 mg/kg, iv by LC-ESI-MS analysis; format: ADME, organism-based; settings: in vivo, read-out: Vdss; in short: as §1
# [8] = test system: Hepatocyte; assay: Toxicity in sandwich-cultured Sprague-Dawley rat hepatocytes assessed as inhibition of hepatobiliary transport by measuring biliary excretion index at 5 to 40 uM after 15 mins in presence of d8-TCA by LC-MS/MS analysis; format: cell-based; settings: 0.25 h
# In short: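 Sandwich-cultured rat hepatocytes incubated with compound and d8-TCA in standard (Ca2+-containing) or Ca2+-free buffer. Cellular d8-TCA measured, and the biliary excretion index calculated as the fraction of accumulated bile acid excreted into bile. Mean of three independent experiments.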
# [9] = biological target: T1, Free fatty acid receptor 3 (Homo sapiens) (UniProt O14843); assay: Agonist activity at GPR41 (unknown origin) up to 100 uM; format: functional
# T1 sequence (whole entry): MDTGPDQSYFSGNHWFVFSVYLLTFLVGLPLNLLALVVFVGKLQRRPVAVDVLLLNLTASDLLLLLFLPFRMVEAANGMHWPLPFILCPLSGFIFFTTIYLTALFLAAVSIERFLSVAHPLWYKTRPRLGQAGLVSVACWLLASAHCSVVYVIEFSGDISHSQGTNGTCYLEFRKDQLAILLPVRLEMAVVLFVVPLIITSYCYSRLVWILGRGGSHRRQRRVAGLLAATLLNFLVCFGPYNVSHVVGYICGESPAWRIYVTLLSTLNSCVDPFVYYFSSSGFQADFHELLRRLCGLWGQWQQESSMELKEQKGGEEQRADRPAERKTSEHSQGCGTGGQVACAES
# [10] = biological target: T2, Free fatty acid receptor 4 (Homo sapiens) (UniProt Q5NUL3); assay: Agonist activity at GPR120 (unknown origin) up to 100 uM; format: functional
# T2 sequence (whole entry): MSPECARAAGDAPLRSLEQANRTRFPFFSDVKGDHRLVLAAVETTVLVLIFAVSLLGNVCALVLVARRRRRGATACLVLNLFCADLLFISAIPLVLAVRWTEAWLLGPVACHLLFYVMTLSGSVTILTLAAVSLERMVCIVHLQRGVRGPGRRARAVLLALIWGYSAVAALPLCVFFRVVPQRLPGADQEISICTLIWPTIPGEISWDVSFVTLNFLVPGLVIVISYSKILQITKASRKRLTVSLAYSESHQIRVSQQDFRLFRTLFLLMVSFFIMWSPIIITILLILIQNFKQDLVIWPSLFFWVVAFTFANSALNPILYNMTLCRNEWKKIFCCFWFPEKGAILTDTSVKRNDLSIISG
# [11] = biological target: T3, Glucose-dependent insulinotropic receptor (Homo sapiens, UniProt Q8TDV5); assay: Agonist activity at GPR119 (unknown origin); format: functional
# T3 sequence (Q8TDV5 whole entry): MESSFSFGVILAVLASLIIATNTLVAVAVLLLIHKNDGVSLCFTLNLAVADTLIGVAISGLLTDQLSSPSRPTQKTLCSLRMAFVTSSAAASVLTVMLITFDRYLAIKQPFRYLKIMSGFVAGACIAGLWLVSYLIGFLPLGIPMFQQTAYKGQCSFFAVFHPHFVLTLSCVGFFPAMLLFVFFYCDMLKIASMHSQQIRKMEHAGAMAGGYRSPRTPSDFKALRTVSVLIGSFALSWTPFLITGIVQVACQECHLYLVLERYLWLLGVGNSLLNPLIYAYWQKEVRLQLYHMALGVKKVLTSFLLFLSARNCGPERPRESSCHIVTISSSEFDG
# [12] = biological target: ATP-binding cassette sub-family C member 2 (Homo sapiens, UniProt Q92887); assay: Inhibition of human MRP2
# Chain of ATP-binding cassette sub-family C member 2 (Q92887 whole entry): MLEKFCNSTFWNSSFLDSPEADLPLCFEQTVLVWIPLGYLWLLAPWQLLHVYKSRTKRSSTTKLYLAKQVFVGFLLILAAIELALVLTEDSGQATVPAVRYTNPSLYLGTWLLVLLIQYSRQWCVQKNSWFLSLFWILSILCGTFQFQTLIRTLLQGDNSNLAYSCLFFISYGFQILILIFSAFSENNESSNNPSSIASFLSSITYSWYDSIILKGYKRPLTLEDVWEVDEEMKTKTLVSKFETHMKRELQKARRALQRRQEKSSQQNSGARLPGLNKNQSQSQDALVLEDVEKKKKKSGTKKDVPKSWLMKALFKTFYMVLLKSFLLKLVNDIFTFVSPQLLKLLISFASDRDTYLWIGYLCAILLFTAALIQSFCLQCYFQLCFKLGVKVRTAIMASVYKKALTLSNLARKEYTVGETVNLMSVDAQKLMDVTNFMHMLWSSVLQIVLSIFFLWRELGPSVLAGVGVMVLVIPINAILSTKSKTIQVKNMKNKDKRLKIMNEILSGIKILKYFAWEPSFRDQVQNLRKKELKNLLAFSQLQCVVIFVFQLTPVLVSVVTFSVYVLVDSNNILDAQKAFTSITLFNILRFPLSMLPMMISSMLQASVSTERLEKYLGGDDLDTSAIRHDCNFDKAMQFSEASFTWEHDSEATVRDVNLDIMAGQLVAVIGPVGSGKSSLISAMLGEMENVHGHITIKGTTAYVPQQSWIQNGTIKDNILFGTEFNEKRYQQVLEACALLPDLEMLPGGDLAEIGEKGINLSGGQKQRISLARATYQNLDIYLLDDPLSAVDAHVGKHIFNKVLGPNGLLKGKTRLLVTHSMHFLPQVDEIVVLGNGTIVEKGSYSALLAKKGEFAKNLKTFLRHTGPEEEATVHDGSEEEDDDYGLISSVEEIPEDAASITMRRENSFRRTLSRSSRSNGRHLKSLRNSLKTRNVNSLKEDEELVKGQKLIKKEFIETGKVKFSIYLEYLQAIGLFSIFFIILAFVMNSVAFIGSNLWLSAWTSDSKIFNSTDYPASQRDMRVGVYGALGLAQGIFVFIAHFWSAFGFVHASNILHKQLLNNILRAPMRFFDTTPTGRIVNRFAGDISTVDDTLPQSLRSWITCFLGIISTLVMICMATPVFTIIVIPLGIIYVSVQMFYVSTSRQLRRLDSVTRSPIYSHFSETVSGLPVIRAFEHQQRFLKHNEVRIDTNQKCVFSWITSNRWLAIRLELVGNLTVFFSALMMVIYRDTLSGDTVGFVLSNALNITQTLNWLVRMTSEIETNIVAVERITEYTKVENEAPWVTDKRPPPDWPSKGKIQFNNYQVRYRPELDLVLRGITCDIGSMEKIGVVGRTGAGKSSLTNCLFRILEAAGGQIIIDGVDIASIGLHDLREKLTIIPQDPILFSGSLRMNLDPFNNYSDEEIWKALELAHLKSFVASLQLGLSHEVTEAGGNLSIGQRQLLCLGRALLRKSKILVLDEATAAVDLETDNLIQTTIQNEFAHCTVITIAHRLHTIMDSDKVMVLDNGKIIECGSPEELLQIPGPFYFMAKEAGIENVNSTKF
# [13] = biological target: T4, Cytochrome P450 1A2 (Homo sapiens, UniProt P05177); assay: Inhibition of CYP1A2 (unknown origin); format: ADME
# T4 sequence (P05177 whole entry): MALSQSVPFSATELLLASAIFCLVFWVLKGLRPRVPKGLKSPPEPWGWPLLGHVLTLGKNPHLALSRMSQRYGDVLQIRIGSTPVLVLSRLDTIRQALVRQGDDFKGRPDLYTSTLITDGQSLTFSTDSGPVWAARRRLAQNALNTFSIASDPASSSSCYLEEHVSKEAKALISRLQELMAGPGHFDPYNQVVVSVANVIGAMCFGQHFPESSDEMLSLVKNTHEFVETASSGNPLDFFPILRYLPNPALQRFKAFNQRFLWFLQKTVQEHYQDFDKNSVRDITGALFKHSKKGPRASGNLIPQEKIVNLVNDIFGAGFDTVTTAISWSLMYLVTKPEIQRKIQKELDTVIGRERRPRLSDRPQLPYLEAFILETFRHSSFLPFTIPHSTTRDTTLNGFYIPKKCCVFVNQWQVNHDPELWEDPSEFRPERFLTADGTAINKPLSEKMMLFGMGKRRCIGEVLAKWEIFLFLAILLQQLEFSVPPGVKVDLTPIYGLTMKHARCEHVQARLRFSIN
# [14] = biological target: Cytochrome P450 2D6 (Homo sapiens, UniProt P10635); assay: Inhibition of CYP2D6 (unknown origin); format: ADME
# Chain of Cytochrome P450 2D6 (P10635 whole entry): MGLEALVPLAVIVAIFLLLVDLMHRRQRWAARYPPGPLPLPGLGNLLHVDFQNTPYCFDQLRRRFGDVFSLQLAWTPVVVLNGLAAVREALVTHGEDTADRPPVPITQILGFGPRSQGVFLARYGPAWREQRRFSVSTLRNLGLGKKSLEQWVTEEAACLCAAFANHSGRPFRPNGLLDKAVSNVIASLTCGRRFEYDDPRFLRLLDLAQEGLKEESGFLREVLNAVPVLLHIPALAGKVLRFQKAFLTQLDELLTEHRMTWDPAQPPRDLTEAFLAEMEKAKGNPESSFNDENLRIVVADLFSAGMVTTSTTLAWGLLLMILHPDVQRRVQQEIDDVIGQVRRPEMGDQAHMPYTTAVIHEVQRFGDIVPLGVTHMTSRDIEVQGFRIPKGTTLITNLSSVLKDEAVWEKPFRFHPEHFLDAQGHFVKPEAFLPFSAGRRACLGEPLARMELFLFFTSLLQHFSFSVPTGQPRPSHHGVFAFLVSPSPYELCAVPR
# [15] = test system: Salmonella typhimurium; assay: Mutagenicity in Salmonella typhimurium by Ames test; format: toxicity, organism-based; settings: salmonella enterica subsp. enterica serovar typhimurium
# [16] = test system: Rattus norvegicus; assay: Subacute toxicity in Sprague-Dawley rat assessed as effect on behavior at 50 to 100 mg/kg, po administered once daily for 2 weeks; format: organism-based; settings: in vivo, 336 h
# In short: (§2)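 SD rats dosed orally once daily for two weeks at 50 mg/kg and 100 mg/kg. Subacute toxicity was assessed over the dosing period from survival rate, behaviour, food intake and organ coefficients.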
# [17] = test system: Rattus norvegicus; assay: Subacute toxicity in Sprague-Dawley rat assessed as effect on food intake at 50 to 100 mg/kg, po administered once daily for 2 weeks; format: organism-based; settings: in vivo, 336 h; in short: as §2
# [18] = test system: Rattus norvegicus; assay: Subacute toxicity in Sprague-Dawley rat assessed as effect on organ coefficients at 50 to 100 mg/kg, po administered once daily for 2 weeks; format: organism-based; settings: in vivo, 336 h; in short: as §2
smiles,measurement,setting,value
CC#C[C@@H](CC(=O)O)c1ccc(OC[C@H]2COc3ccc(Cl)cc3O2)cc1,Tmax,[1],3 h
same,bioavailability,[2],65.5%
same,Cmax,[3],47800 ng/mL
same,half-life,[4],25.7 h
same,clearance,[5],0.17 mL/min/kg
same,AUC(0-t),[6],71400 ng·h/mL
same,Vd,[7],0.182 L/kg
same,Activity,[8],Non-Toxic
same,Activity,[9],inactive
same,Activity,[10],inactive
same,EC50,[11],> 100 µM
same,IC50,[12],> 100 µM
same,IC50,[13],> 100 µM
same,IC50,[14],> 100 µM
same,Activity,[15],Non-Toxic
same,Activity,[16],Non-Toxic
same,Activity,[17],Non-Toxic
same,Activity,[18],Non-Toxic
